Laboratory results taken from ChEMBL document CHEMBL1145441, “Synthesis and anti-HIV activity of new metabolically stable alkenyldiarylmethane non-nucleoside reverse transcriptase inhibitors incorporating N-methoxy imidoyl halide and 1,2,4-oxadiazole systems” (J Med Chem, 2007).
Active and inactive are the calls of the source.

Columns and labels:
[1] = tested on: Human immunodeficiency virus 2; assay: Antiviral activity against HIV2 ROD in MT4 cells by MTT assay; format: functional, organism-based
Method in brief: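 HIV-2 strain ROD infection of MT-4 cells; MTT cytoprotection read-out; EC50 is the 50% effective concentration against virus-induced cytopathicity; mean values from at least two separate experiments.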

[2] = biological target: Human immunodeficiency virus type 1 reverse transcriptase (Human immunodeficiency virus 1, UniProt Q72547); assay: Inhibition of HIV1 recombinant reverse transcriptase
[3] = Cytotoxicity against mock-infected MT4 cells; format: cell-based; details: human
Method in brief: (§1)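 Mock-infected CEM-SS or MT-4 cells; CC50 defined as 50% cytotoxic concentration; means of at least two separate experiments.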

[4] = Cytotoxicity against mock-infected CEM-SS cells; format: cell-based; details: human; method in brief: as §1
[5] = Metabolic stability in rat plasma; format: ADME, cell-free
Method in brief: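 Hydrolytic stability in rat plasma in vitro, with 1,1-diphenylethylene or benzophenone as internal standard; samples followed by HPLC; half-life reported in minutes as mean ± SD of at least two separate experiments.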

[6] = tested on: Human immunodeficiency virus 1; assay: Antiviral activity against HIV1 RF in CEM-SS cells by XTT assay; format: functional, organism-based; details: for EC50: Human immunodeficiency virus 1, RF
Method in brief: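 HIV-1 RF infection of CEM-SS cells, with protection scored by XTT cytoprotection assay; EC50 defined as 50% effective concentration for inhibiting cytopathicity; means of at least two separate experiments.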

[7] = tested on: Human immunodeficiency virus 1; assay: Antiviral activity against HIV1 3B in MT4 cells by MTT assay; format: functional, organism-based; details: for EC50: Human immunodeficiency virus 1, 3B
Method in brief: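 Cytoprotection read-out by MTT in MT-4 cells infected with HIV-1 strain IIIB; EC50 taken as the concentration giving 50% inhibition of viral cytopathicity; means of at least two separate experiments.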

| Structure (SMILES) | IC50 [2] [µM] | half-life [5] [h] | Activity [1] | CC50 [3] [µM] | CC50 [4] [µM] | Activity [6] | EC50 [7] [µM] | EC50 [6] [µM] | Activity [7] |
| --- | --- | --- | --- | --- | --- | --- | --- | --- | --- |
| COC(=O)CCCC=C(c1cc(C)c(OC)c(C(=O)OC)c1)c1cc(C)c(OC)c(C(=O)OC)c1 | 1 | 0.0127 | inactive | 6.1 | 6 | – | – | 0.25 | – |
| CO/N=C(\F)c1cc(/C(=C\CCCc2nc(C)no2)c2cc(C)c3oc(=O)n(C)c3c2)cc(C)c1OC | 0.67 | 60.7 | inactive | 12.4 | 2.9 | – | 0.24 | 0.7 | – |
| CONC(=O)CCC/C=C(\c1cc(C)c(OC)c(C(=O)NOC)c1)c1cc(C)c2oc(=O)n(C)c2c1 | > 100 | – | inactive | 18.4 | 5.4 | inactive | – | – | inactive |
| CO/N=C(\F)c1cc(/C(=C\CCCC(=O)OC)c2cc(C)c3oc(=O)n(C)c3c2)cc(C)c1OC | 0.55 | 0.153 | inactive | 21 | 3.9 | – | 0.29 | 0.5 | – |

Second part, led by results:

| IC50 [2] [µM] | half-life [5] [h] | Structure (SMILES) | Activity [1] | CC50 [3] [µM] | CC50 [4] [µM] | Activity [6] | EC50 [7] [µM] | EC50 [6] [µM] | Activity [7] |
| --- | --- | --- | --- | --- | --- | --- | --- | --- | --- |
| 0.6 | 82.8 | CO/N=C(\Cl)CCC/C=C(\c1cc(C)c(OC)c(/C(Cl)=N/OC)c1)c1cc(C)c2oc(=O)n(C)c2c1 | inactive | 3.9 | 1.3 | inactive | – | – | – |
| 0.85 | 2.6 | CO/N=C(\Br)CCC/C=C(\c1cc(C)c(OC)c(/C(Br)=N/OC)c1)c1cc(C)c2oc(=O)n(C)c2c1 | inactive | 13.3 | 2.1 | inactive | 6.3 | – | – |
| > 100 | – | CONC(=O)c1cc(/C(=C\CCCC(=O)OC(C)(C)C)c2cc(C)c3oc(=O)n(C)c3c2)cc(C)c1OC | inactive | 16.8 | 5.2 | inactive | – | – | inactive |
| 0.02 | 0.0217 | COC(=O)CCC/C=C(\c1cc(C)c(OC)c(C(=O)OC)c1)c1cc(C)c2oc(=O)n(C)c2c1 | inactive | 16.9 | 5.1 | – | – | 0.02 | – |
